Assay outcomes (PubChem BioAssay)
TRPC6 act: mouse TRPC6 channel activators, primary screen, cell-based, HEK293, membrane potential dye | B-score at 10 µM | 310,000 tested, 0.13% active | HEK293-TRPC6 membrane potential dye fluorescence; active compounds read high;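 active = B-score of the integrated fluorescence ratio above library mean plus 3 SD, and starting fluorescence ratio within library mean plus 5 SD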;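 also: higher score means more depolarization so channel activation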
Target sequence (Q61143 whole entry, looked up): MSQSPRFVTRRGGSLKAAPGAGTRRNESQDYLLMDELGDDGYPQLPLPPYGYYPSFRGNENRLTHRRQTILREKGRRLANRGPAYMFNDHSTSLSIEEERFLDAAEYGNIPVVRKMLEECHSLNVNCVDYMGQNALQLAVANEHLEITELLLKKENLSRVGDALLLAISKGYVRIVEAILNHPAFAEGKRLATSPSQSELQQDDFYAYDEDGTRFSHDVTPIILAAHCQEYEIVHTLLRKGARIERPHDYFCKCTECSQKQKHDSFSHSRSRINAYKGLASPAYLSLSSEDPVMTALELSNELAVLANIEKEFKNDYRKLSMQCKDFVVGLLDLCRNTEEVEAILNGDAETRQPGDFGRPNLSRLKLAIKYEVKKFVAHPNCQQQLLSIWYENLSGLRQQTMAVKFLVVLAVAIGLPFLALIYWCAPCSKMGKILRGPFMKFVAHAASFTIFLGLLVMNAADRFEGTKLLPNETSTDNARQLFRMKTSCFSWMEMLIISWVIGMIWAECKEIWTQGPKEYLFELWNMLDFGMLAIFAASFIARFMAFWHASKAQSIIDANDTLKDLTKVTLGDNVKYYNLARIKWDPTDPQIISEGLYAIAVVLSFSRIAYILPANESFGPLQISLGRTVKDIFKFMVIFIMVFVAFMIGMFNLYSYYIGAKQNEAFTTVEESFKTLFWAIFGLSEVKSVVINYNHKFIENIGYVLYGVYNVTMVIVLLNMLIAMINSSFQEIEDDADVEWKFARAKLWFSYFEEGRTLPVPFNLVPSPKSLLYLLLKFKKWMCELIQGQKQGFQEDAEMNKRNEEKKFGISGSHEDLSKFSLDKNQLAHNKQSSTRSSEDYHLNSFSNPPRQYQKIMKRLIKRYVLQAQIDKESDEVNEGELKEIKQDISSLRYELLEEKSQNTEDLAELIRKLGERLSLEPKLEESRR
DNA FID counter: compounds displacing fluorescent DNA intercalator, primary screen, artefact control for HCV NS3 helicase inhibitor project, biochemical, FID fluorescence. DNA fluorescent intercalator displacement. inhibition, % at 7.9 µM. 290,000 tested, 0.17% active. AID 1845, 2009; in the data active = inhibition above about 37%;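 also: 0% = vehicle and 100% = reference compound; higher means more ethidium bromide displaced from hairpin DNA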
TRPC6 inhibitor: mouse TRPC6 channel inhibitors, primary screen, cell-based, HEK293, membrane potential dye. 310,000 tested, 1.1% active. AID 2553, 2010. B-score at 10 µM. ACh-evoked depolarization; active compounds read low;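 active = B-score under library mean minus 3 SD, initial fluorescence not abnormally high, positive integrated signal ratio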;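 also: B-score derived from integrated fluorescence ratio over the kinetic read; more negative B-score means stronger inhibition of depolarization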
TRPC4 block: inhibitors of mouse TRPC4 channel, primary screen, Fluo4 calcium, HEK293 TRPC4beta/mu-opioid cells; AID 2247, 2010; Short transient receptor potential channel 4 (Mus musculus), Q9QUQ5; B-score at 10 µM; 300,000 tested, 0.39% active; DAMGO-evoked Fluo4 calcium flux; active compounds read low;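 active = B-score over 3 SD under the library average, no early fluorescence shift, positive overall ratio signal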
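Assay system – HEK293 line stably carrying TRPC4beta and mu-opioid receptor · Doses – single dose · Detection – Fluo4 calcium-dye fluorescence, kinetic read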
TRPC4 agonist: activators of mouse TRPC4 channel, primary screen, Fluo4 calcium, HEK293 TRPC4beta/mu-opioid cells; 310,000 tested, 0.49% active; AID 2237, 2010; B-score at 10 µM; Short transient receptor potential channel 4 (Mus musculus), Q9QUQ5; Fluo4 calcium fluorescence; active compounds read high;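 active = B-score above 5 SD of library B-scores, and initial fluorescence ratio not above library mean plus 5 SD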;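 also: positive B-score marks a calcium rise read as TRPC4 activation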
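Incubation: 45 min room-temperature Fluo4 loading, 110 s read / System: HEK293 cells stably co-expressing mouse TRPC4beta and mu-opioid receptor / Signal: Fluo4 fluorescence, kinetic / Control set: buffer (low) and maximal DAMGO (high) / Measure: integrated baseline-normalised fluorescence ratio, converted to per-well B score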
TRPC4 PAM: positive allosteric modulators of TRPC4, primary screen, cell-based, mouse TRPC4beta, HEK293 mu-opioid, Fluo-4 calcium; AID 2227, 2009; Short transient receptor potential channel 4 (Mus musculus), Q9QUQ5; 310,000 tested, 0.42% active; DAMGO EC20, Fluo-4 Ca2+ flux; active compounds read high; B-score at 10 µM;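 active = B-score of calcium response area above 5 SD of library B-scores, with initial fluorescence ratio within 5 SD of library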;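 also: B-score of integrated fluorescence ratio over time as area under calcium response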
TRPC4 spec 2: mouse TRPC4 off-target activity of TRPC6 inhibitors, second screen; shares compounds with TRPC6 inhibitor; HEK293 TRPC4/MOR, membrane potential dye fluorescence; channel activated by saturating DAMGO dose; inhibition, % at 10 µM; 920 tested, 42% active; AID 2776;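 active = compounds whose fluorescence signal differed from control wells by over 3 SD, either direction, in both duplicate plates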
TRPC4 spec: mouse TRPC4 modulation by TRPC6 hits, confirmation, selectivity assay for TRPC6 inhibitor project, cell-based, HEK293 TRPC4/mu-opioid, membrane potential dye; membrane potential fluorescence; activity change, negative = inhibition, % at 10 µM; 920 tested, 61% active; shares compounds with TRPC6 inhibitor;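 active = rise or fall in signal beyond 3 SD of buffer-only wells in both replicate plates, either sign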;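 also: integrated kinetic ratio of fluorescence range over baseline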
HEK293 MPD ctr 2-1: nonspecific membrane potential effects, parental HEK293, confirmation, counter-screen for TRPC6 inhibitor project, cell-based, second counter screen; AID 2779, 2010; signal change vs control, % at 10 µM; parental HEK293 membrane potential dye fluorescence; maximal acetylcholine challenge after compound addition; shares compounds with TRPC6 inhibitor; 920 tested, 31% active;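 active = membrane potential signal moving either way by over 3 SD of the maximum-effect control, in both duplicate plates, meaning non-specific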
HEK293 MPD ctr-1: membrane potential modulation in parental HEK293, confirmation, counter-screen for TRPC6 inhibitor project, cell-based; 920 tested, 60% active; parental HEK293 membrane potential dye fluorescence; membrane potential signal change, % at 10 µM; shares compounds with TRPC6 inhibitor; AID 2780, 2010;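 active = membrane potential signal shifting up or down by more than 3 SD of buffer-only wells, on both duplicate plates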
HEK293 MPD ctr-2: parental HEK293 membrane potential modulation, confirmation, counter-screen for TRPC6 modulator project, cell-based | membrane potential signal change, % at 10 µM | AID 488924, 2010 | 2,400 tested, 51% active | membrane potential dye fluorescence | shares compounds with TRPC6 inhibitor;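 active = membrane potential signal moves up or down beyond 5 SD from buffer-only wells, on both duplicate plates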
HEK293 MPD ctr 2-2: parental HEK293 nonspecific activity of TRPC6 modulators, second screen; shares compounds with TRPC6 inhibitor; membrane potential dye fluorescence; after compound, maximal acetylcholine stimulation; inhibition, % at 10 µM; 2,400 tested, 14% active;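 active = membrane potential signal drops by more than 5 SD from the mean control signal, in both duplicate plates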;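 also: plate controls were acetylcholine ECmax control wells for no effect and buffer only wells for full effect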
TRPC4/MOR mod: TRPC4 modulation by TRPC6 hit compounds, confirmation, selectivity assay for TRPC6 modulator project, cell-based, HEK293 TRPC4/mu-opioid, membrane potential dye, mouse. shares compounds with TRPC6 inhibitor. 2,400 tested, 69% active. AID 488927, 2010. membrane potential fluorescence. percent change from control (negative = decrease, positive = increase), % at 10 µM;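 active = membrane potential signal moved up or down beyond 5 SD of buffer control wells, in both duplicate plates, actives on both sides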;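 also: plate controls were assay buffer wells for no effect and DAMGO maximal-effect wells for full effect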
TRPC4 ctr inh 2: second selectivity test of TRPC6 modulators against mouse TRPC4; AID 488928; shares compounds with TRPC6 inhibitor; inhibition, % at 10 µM; HEK293 TRPC4/mu-opioid, membrane potential dye fluorescence; stimulated with maximal-effect DAMGO; 2,400 tested, 55% active;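 active = drop in membrane potential signal beyond 5 SD of the control wells in both duplicate plates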;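 also: TRPC4 counter screen for TRPC6 hits run under conditions tuned for TRPC6 not TRPC4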
TRPC6 block conf: mouse TRPC6 channel inhibitors, confirmation, HEK293 cells, membrane potential dye, duplicate; inhibition, % at 10 µM; shares compounds with TRPC6 inhibitor; 3,300 tested, 43% active; ACh-evoked depolarization; AID 488960, 2010;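 active = fluorescence ratio falls more than 5 SD below the full-stimulation control mean, in both duplicate runs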;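 also: integrated fluorescence ratio of peak minus minimum over baseline after agonist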
TRPC6 act conf: mouse TRPC6 channel activators, confirmation, HEK293 cells, membrane potential dye, duplicate. shares compounds with TRPC6 inhibitor. HEK293-TRPC6 membrane potential dye fluorescence, FDSS. activation, % at 10 µM. 2,800 tested, 11% active;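 active = ratio signal rise beyond 5 SD above unstimulated control wells' mean, seen in both duplicate runs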;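 also: plate controls were buffer EC0 wells for no effect and acetylcholine ECmax response for full effect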
Numbers without * were called inactive; i = inactive; . = not tested or not shown. Hits are enriched below; roughly 2.3% of the tested compounds scored in any of these assays.

SMILES	TRPC6 act	DNA FID counter	TRPC6 inhibitor	TRPC4 block	TRPC4 agonist	TRPC4 PAM	HEK293 MPD ctr-2	HEK293 MPD ctr 2-2	TRPC4/MOR mod	TRPC4 ctr inh 2	TRPC6 block conf	TRPC6 act conf	others
COc1cc(NC(=O)CCN2CCN(Cc3ccccc3)CC2)cc(OC)c1	i	8	i	i	i	i	.	.	.	.	.	.
Cc1ccc(-c2nnc(N(C)C(=O)c3cccnc3)s2)cc1	i	-28	i	i	i	i	.	.	.	.	.	.
c1ccc(Cn2c(-c3ccccc3)c[n+]3c2SCCC3)cc1	i	6	-9.9*	i	i	i	.	.	.	.	68%*	i	TRPC4 spec 2=i;TRPC4 spec=i;HEK293 MPD ctr 2-1=40%*;HEK293 MPD ctr-1=i
COc1ccccc1C(=O)C1CCCN(C(=O)c2cn3cc(Cl)ccc3n2)C1 (configuration not stated)	i	-28	-8.2*	i	i	i	.	.	.	.	i	i	TRPC4 spec 2=i;TRPC4 spec=0.1%*;HEK293 MPD ctr 2-1=i;HEK293 MPD ctr-1=0.3%*
O=C(CCCC1=NS(=O)(=O)c2ccccc2N1)N1CCN(c2ccc([N+](=O)[O-])cc2)CC1	i	-1	i	i	i	i	.	.	.	.	.	.
CC(=O)CCc1ccc(OCCCCN2CCC(Cc3ccccc3)CC2)cc1	i	24	-8.4*	i	i	i	i	i	i	70%*	46%*	.
Cc1cc(C)n2[nH]c(=O)c(N=Nc3cccc(Cl)c3)c2n1	i	2	-7.5*	i	i	i	-198%*	65%*	-28%*	37%*	46%*	i
Cc1ccc(C)c(N2CC(O)(c3cccs3)[N+]3=C2CCCC3)c1 (configuration not stated)	i	4	i	i	i	i	.	.	.	.	.	.
Cc1cccn2c(=O)c3cc(C(=O)NCCc4ccccc4)c(=N)n(Cc4ccco4)c3nc12	i	-29	i	i	i	i	.	.	.	.	.	.
O=[N+]([O-])c1cc(-c2ccc(/C=N\n3cnnc3)o2)cc([N+](=O)[O-])c1	i	0	-6.2*	i	i	i	-234%*	63%*	-34%*	42%*	i	i
Nc1nnc(-c2cccc([N+](=O)[O-])c2)o1	i	1	i	i	i	i	.	.	.	.	.	.
O=C(COC(=O)c1cc[n+]([O-])cc1)Nc1ccc([N+](=O)[O-])cc1Cl	i	3	-8.9*	i	i	i	-314%*	i	-52%*	62%*	44%*	i
Cc1ccc2nc(-c3cccc(N)c3)oc2c1	i	-3	-5.5*	i	i	i	i	i	i	i	i	i
CCn1c(C)nc2cc(C(=O)N/N=C/c3ccccc3)ccc21	i	-5	i	i	i	i	.	.	.	.	.	.
Cc1cccc2sc(N3CCN(C(=O)c4cccs4)CC3)nc12	i	.	-5.4*	i	i	i	i	i	14%*	32%*	47%*	.
O=C(Cc1cccc(C(F)(F)F)c1)NCc1ccc(Cl)cc1	i	-8	i	i	i	i	.	.	.	.	.	.
COc1cccc(C(O)C2OC(=O)c3ccccc32)c1OC (configuration not stated)	i	.	i	i	i	i	.	.	.	.	.	.
N#Cc1cc(-c2ccccc2)nc(NN)n1	i	-6	i	i	i	i	.	.	.	.	.	.
CN(C)c1ccc(/C=C2\SC(N3CCCCC3)=NC2=O)cc1	i	-29	-5.3*	i	i	i	396%*	i	34%*	i	i	.
Cn1cccc1/C=C1\CC(C(C)(C)C)C/C(=C\c2cccn2C)C1=O (configuration not stated)	30*	-36	i	i	i	i	182%*	i	i	i	i	i
